Data on 10 compounds can be found in ChEMBL document CHEMBL1125735, “trans-hexahydroindolo[4,3-ab]phenanthridines ("benzergolines"), the first structural class of potent and selective dopamine D1 receptor agonists lacking a catechol group” (1991).

For experiment [1], the species on record is Bos taurus. In words: Percent of maximal effect of 125 uM Dopamine in the adenylate cyclase assay. It counts as functional. Summed up: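 Dopamine-sensitive adenylate cyclase assay run on bovine retina tissue.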
Experiment [2] has as its target D(2) dopamine receptor (Rattus norvegicus) (UniProt P61169). In words: Percent of maximal inhibition by change of S2/S1 versus control at 1 uM for the cetylcholine (ACh) release as a model for Dopamine D2 receptor activation. The class given is functional. The arrangement: scale not given: the % may be the effect or the level left. Summed up:
(§1)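 Electrically evoked acetylcholine release measured in rat striatal slices.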

Experiment [3] relates to Dopamine D1 receptor (Bos taurus). As to the kind of experiment: Compound was evaluated for its potency to Dopamine D1 stimulating effect in the adenylate cyclase assay.
The target in experiment [4] is D(2) dopamine receptor (Rattus norvegicus) (UniProt P61169). As to the kind of experiment: Compound was evaluated for its potency to inhibit electrically evoked acetylcholine (ACh) release as a model for Dopamine D2 receptor activation. It counts as functional. Summed up:
as §1

The target is the same in experiment [5]. In words: Percent of maximal inhibition by change of S2/S1 versus control at 1 uM for the acetylcholine (ACh) release as a model for Dopamine D2 receptor activation. The arrangement: scale not given: the % may be the effect or the level left. The class given is functional. Summed up: as §1
For experiment [6] the target is unchanged. As to conditions: 1 uM.

Sequence of D(2) dopamine receptor (Rattus norvegicus) (P61169 whole entry): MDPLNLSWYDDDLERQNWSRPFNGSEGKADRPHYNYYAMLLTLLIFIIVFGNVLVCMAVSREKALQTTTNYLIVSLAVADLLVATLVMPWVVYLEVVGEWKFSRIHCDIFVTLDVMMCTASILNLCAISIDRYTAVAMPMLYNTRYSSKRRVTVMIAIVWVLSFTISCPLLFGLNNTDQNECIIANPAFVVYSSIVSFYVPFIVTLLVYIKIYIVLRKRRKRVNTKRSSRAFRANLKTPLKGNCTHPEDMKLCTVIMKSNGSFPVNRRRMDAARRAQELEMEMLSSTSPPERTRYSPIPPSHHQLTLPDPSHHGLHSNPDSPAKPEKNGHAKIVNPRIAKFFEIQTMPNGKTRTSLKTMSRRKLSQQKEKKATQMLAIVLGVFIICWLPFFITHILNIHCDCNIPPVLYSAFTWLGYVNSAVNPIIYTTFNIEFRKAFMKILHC

On to `Oc1cc2c(cc1O)C(c1ccccc1)CNCC2` (stereo not given) [SKF-38393], for which the Relative activity in experiment [1] came out at 58%. In experiment [2], this compound had a Control of 0%. The compound also came in with a pD2 in experiment [3] of 6.6.

In experiment [1], `CN1CCC[C@H]2c3cccc4[nH]cc(c34)C[C@H]21` gave a Relative activity of 24%. In experiment [2], the Control was determined as 30%. In addition, the pD2 was found to be 7.5 in experiment [4] and 5.2 in experiment [3].

Compound `CCCN1Cc2ccccc2[C@H]2c3cccc4[nH]cc(c34)C[C@H]21` yielded a Relative activity in experiment [1] of 55%. In experiment [5], the Control was determined as 0%. In experiment [3], the pD2 is 5.7.

As for `CCCCN1Cc2ccccc2[C@H]2c3cccc4[nH]cc(c34)C[C@H]21`, the Relative activity in experiment [1] came out at 0%. In experiment [2], this compound returned a Control of 0%.

`CN1Cc2ccccc2[C@H]2c3cccc4c3C(CN4)C[C@H]21` (stereo not given in full): the Relative activity in experiment [1] is listed as 0%. For the same compound, the Control in experiment [2] was 0%.

`CN1CCc2cccc3c2[C@H]1Cc1ccc(O)c(O)c1-3` [APOMORPHINE] showed a Relative activity in experiment [1] of 38%. The pD2 stood at 7.5 in experiment [4] and 6.2 in experiment [3]. This compound also came in with a Control in experiment [6] of 85%.

The compound `c1ccc2c(c1)CN[C@@H]1Cc3c[nH]c4cccc(c34)[C@H]21` came in with a Relative activity in experiment [1] of 82%. In experiment [5], this compound registered a Control of 0%. Besides, the pD2 in experiment [3] is on record as 6.3.

In the case of `CN1Cc2ccccc2[C@H]2c3cccc4[nH]cc(c34)C[C@H]21`, the Relative activity in experiment [1] was 57%. For the same compound, in experiment [5], the Control came to 0%. Also, in experiment [3], the pD2 was determined as 6.1.

`CCN1Cc2ccccc2[C@H]2c3cccc4[nH]cc(c34)C[C@H]21` displayed a Relative activity in experiment [1] of 72%. The Control in experiment [5] came out at 0%. This compound also came in with a pD2 in experiment [3] of 6.

`Oc1ccc([C@@H]2CNCc3ccccc32)cc1O` yielded a Relative activity in experiment [1] of 86%. For the same compound, in experiment [2], the Control turned out to be 0%. Besides, the pD2 in experiment [3] amounted to 6.
